Measured values reported in ChEMBL document CHEMBL2346582, “Guanidino anthrathiophenediones as G-quadruplex binders: uptake, intracellular localization, and anti-Harvey-Ras gene activity in bladder cancer cells” (J Med Chem, 2013).
Blank lines part the entries; values can stand above or below the compound they belong to. Activity calls are given as the source filed them. The calls are words filed in the database; no cut-off is given here.

Key:
T-24 [1] = assay: Binding affinity to HRAS G-quadruplex DNA in human T24 cells assessed as reduction in p21HRAS level at 5 uM after 72 hrs by immunoblotting analysis relative to control
NIH3T3 = assay: Cellular uptake in mouse NIH/3T3 cells after 4 hrs by FACS flow cytometric analysis in presence of dynasore; assay type: ADME, cell-based; conditions: nih3t3, 4 h
T-24 [2] = assay: Cellular uptake in human T24 cells at 4 degC by FACS flow cytometric analysis; assay type: ADME, cell-based
Method in brief: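 T24 cells incubated with ligand at 4 °C or 37 °C. Intracellular ligand fluorescence measured by flow cytometry in the FL3 (680 nm) channel.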

Homo sapiens [3] = species: Homo sapiens; assay: Thermal stabilization of human telomeric G-quadruplex FAM-TTAGGGTTAGGGTTAGGGTTAGGG-TAMRA DNA assessed as melting temperature at 1:3 DNA:ligand ratio by FRET assay
Method in brief: (§1)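 Telomeric quadruplex (TTAGGG)4, 200 nM, dual-labelled, in 100 mM KCl, Tris-HCl buffer. Melted with ligand at r = 1, 2, 3, 4 or 5 ([ligand]/[quadruplex]). Samples equilibrated 5 min at 20 °C, then heated in 1 °C/min steps to 95 °C; TM read from the donor/acceptor emission.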

T-24 [4] = assay: Cellular uptake in human T24 cells assessed as accumulation in nucleoplasm at 2.5 uM after 2 hrs by propidium iodide staining-based confocal microscopic analysis; assay type: ADME, cell-based; conditions: t-24, 2 h
Method in brief: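 T24 cells plated (3 × 10^5) on coverslips and treated after 24 h with 2.5 μM ligand for 2 h. Fixed in 3% paraformaldehyde and permeabilized with Triton X-100. Cytoplasm immunostained for DRP1 with FITC secondary; nuclei stained with propidium iodide plus RNase A. Ligand red fluorescence excited at 543 nm; confocal Z-sections at 2 μm intervals.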

Homo sapiens [5] = species: Homo sapiens; assay: Thermal stabilization of human telomeric G-quadruplex FAM-TTAGGGTTAGGGTTAGGGTTAGGG-TAMRA DNA assessed as melting temperature at 1:4 DNA:ligand ratio by FRET assay
Method in brief: as §1

Homo sapiens [6] = species: Homo sapiens; assay: Thermal stabilization of human telomeric G-quadruplex FAM-TTAGGGTTAGGGTTAGGGTTAGGG-TAMRA DNA assessed as melting temperature at 1:5 DNA:ligand ratio by FRET assay
Method in brief: as §1

Homo sapiens [7] = species: Homo sapiens; assay: Thermal stabilization of human telomeric G-quadruplex FAM-TTAGGGTTAGGGTTAGGGTTAGGG-TAMRA DNA assessed as melting temperature at 1:2 DNA:ligand ratio by FRET assay
Method in brief: as §1

T-24 [8] = assay: Binding affinity to HRAS G-quadruplex DNA in human T24 cells assessed as reduction in p21HRAS level at 5 uM after 48 hrs by immunoblotting analysis; assay type: cell-based
Method in brief: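 T24 cells treated with 5 μM ligand for 48 or 72 h. Lysates (30 μg) run on 12% SDS-PAGE and immunoblotted with monoclonal anti-HRAS and β-actin antibodies, with HRP detection. HRAS level = (p21HRAS/β-actin treated)/(p21HRAS/β-actin untreated) × 100.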

Homo sapiens [9] = species: Homo sapiens; assay: Thermal stabilization of human telomeric G-quadruplex FAM-TTAGGGTTAGGGTTAGGGTTAGGG-TAMRA DNA assessed as melting temperature at 1:1 DNA:ligand ratio by FRET assay
Method in brief: as §1

Homo sapiens [10] = species: Homo sapiens; assay: Binding affinity to 32mer duplex DNA (unknown origin) at 5 uM by UV-vis titration
HEK293 [11] = assay: Cellular uptake in human HEK293 cells at 0.5 to 10 uM after 8 hrs by flow cytometric analysis; assay type: ADME, cell-based; conditions: hek293, 8 h
Method in brief: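 Cells plated at 5 × 10^4 per well and treated next day with ligand at […] for 8 h. Then trypsinized, resuspended in PBS and analysed by flow cytometry (488 nm excitation, FL3 680 nm, log scale), at least 10,000 cells per sample. Uptake read from intrinsic ligand red fluorescence.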

HEK293 [12] = assay: Cellular uptake in human HEK293 cells at 0.5 to 10 uM after 10 mins to 8 hrs by flow cytometric analysis; assay type: ADME, cell-based; conditions: hek293, 10 µM
Method in brief: (§2)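 Flow cytometric uptake of 10 μM ligand over time (15 min, 1, 2, 6, 8 h; T24, and up to 8 h in NIH 3T3 and 293). Cells plated at 5 × 10^4 per well the day before. Ligand fluorescence detected in FL3 (680 nm), at least 10,000 cells acquired.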

T-24 [13] = assay: Cellular uptake in human T24 cells at 0.5 to 10 uM after 10 mins to 8 hrs by flow cytometric analysis; assay type: ADME, cell-based; conditions: t-24, 10 µM
Method in brief: as §2

Structure (SMILES): N=C(N)NCCCNc1c2c(c(NCCNC(=N)N)c3ccsc13)C(=O)c1ccccc1C2=O
Activity (T-24 [1]): Active

Drug uptake (NIH3T3): Active
Structure (SMILES): N=C(N)NCCCNc1c2c(c(NCCNC(=N)N)c3sccc13)C(=O)c1ccccc1C2=O
Activity (T-24 [1]): Active

Drug uptake (T-24 [2]): Active | Tm (Homo sapiens [3]): 79.1 °C | Drug uptake (T-24 [4]): Active | Tm (Homo sapiens [5]): 81.1 °C | Tm (Homo sapiens [6]): 83.7 °C | Tm (Homo sapiens [7]): 76.3 °C | Tm (Homo sapiens [9]): 58.5 °C
Structure (SMILES): N=C(N)NCCCCNc1c2c(c(NCCCCNC(=N)N)c3sccc13)C(=O)c1ccccc1C2=O
Activity (T-24 [8]): Active

Drug uptake (T-24 [2]): Active | Activity (Homo sapiens [10]): Active | Drug uptake (HEK293 [11]): Active | Drug uptake (HEK293 [12]): Active | Drug uptake (NIH3T3): Active | Drug uptake (T-24 [13]): Active
Structure (SMILES): N=C(N)NCCNc1c2c(c(NCCNC(=N)N)c3sccc13)C(=O)c1ccccc1C2=O
Activity (T-24 [8]): Active
